Results: ChEMBL document CHEMBL1148390, “Structural analysis and optimization of NK(1) receptor antagonists through modulation of atropisomer interconversion properties” (J Med Chem, 2004)

Assays:
[1] = target: T1, Substance-K receptor (Oryctolagus cuniculus) (UniProt P79218); test: In vitro binding affinity towards Tachykinin receptor 2 using rabbit pulmonary artery tissues
T1 sequence (whole entry): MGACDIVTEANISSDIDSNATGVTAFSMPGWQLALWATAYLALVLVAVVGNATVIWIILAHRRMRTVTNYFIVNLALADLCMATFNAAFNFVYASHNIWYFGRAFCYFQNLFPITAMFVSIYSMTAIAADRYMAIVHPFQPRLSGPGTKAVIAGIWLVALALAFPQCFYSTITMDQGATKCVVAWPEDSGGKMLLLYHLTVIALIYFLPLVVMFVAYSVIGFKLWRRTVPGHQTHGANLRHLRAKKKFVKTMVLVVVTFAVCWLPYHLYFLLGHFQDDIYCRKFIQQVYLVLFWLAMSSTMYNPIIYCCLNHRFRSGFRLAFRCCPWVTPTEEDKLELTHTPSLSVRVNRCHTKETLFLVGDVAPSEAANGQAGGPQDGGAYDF
In short: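 Functional antagonism in isolated rabbit pulmonary artery (n = 2–6), reported as pKB. NK1 tested against agonist ASMSP with antagonist at 1 nM, or at 100 nM where antagonism was not purely competitive; NK2 tested against agonist BANK with antagonist at 1 μM. Where antagonism was not purely competitive, activity was taken as percent inhibition = 100 – maximum relaxation as % of control.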

Substance-P receptor = Substance-P receptor (Homo sapiens, UniProt P25103); test: In vitro binding affinity towards human Tachykinin receptor 1 was determined by using [3H]SP as a radioligand
Chain of Substance-P receptor (P25103 whole entry): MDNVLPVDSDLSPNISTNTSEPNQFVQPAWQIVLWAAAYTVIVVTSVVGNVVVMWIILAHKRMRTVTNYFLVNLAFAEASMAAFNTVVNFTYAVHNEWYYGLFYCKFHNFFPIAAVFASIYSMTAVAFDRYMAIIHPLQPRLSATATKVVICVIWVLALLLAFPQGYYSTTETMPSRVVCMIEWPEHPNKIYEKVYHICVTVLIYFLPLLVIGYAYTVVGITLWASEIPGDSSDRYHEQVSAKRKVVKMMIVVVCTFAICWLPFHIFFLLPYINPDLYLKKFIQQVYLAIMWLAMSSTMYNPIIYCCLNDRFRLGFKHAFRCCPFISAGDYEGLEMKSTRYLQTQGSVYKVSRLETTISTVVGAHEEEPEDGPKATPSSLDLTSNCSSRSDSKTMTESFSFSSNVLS
In short: (§1)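 Human tachykinin receptors stably expressed in mouse erythroleukemia (MEL) cells; NK3 construct differs from genomic sequence at AA439 (Cys vs Phe). Radioligand displacement: [3H]SP for NK1, [125I]NKA for NK2, [125I]MePheNKB for NK3; n ≥ 2 determinations.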

Substance-K receptor = target: T2, Substance-K receptor (Homo sapiens, UniProt P21452); test: In vitro binding affinity towards human Tachykinin receptor 2 was determined by using [125I]NKA as a radioligand; in short: as §1
T2 sequence (P21452 whole entry): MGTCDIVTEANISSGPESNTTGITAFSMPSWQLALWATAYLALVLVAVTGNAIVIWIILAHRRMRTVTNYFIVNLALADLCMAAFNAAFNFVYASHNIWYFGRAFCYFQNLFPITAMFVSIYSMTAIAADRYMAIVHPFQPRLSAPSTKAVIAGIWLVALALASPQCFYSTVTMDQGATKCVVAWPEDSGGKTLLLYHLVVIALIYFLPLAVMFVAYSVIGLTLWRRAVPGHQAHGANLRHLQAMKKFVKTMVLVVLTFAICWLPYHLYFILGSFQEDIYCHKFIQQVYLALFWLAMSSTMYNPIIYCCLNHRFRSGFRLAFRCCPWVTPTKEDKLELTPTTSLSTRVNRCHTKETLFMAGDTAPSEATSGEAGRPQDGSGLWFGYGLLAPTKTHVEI

Gerbillinae = test: Percent inhibitory activity against ASMSP induced foot tapping response in gerbils after oral dose of 5 uM/kg; type: functional
In short: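 Gerbils given antagonist orally at 5 μmol/kg 6 h before central (CNS) administration of ASMSP (100 pmol). Foot-tapping response compared with vehicle-only control animals; result expressed as percent inhibition.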

[2] = test system: Substance-P receptor (Oryctolagus cuniculus); test: In vitro binding affinity towards Tachykinin receptor 1 was determined using rabbit pulmonary artery tissues
[3] = Maximum plasma concentration was measured in dogs after an oral dose of 10 umol/kg; type: ADME, organism-based, Canis lupus familiaris; set-up: dose 10 umol/kg, route oral; settings: dog
In short: (§2)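 Dogs (n = 3) dosed orally at 10–100 μmol/kg as a solution in 75% polyethylene glycol 400 in normal saline; iv bolus comparison at 1–10 μmol/kg. Blood taken via surgically implanted cannula or by venipuncture over 24 h; plasma analysed for unchanged compound by LC–MS.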

[4] = Time for maximum plasma concentration was measured in dogs after an oral dose of 10 uM/kg; type: ADME, organism-based, Canis lupus familiaris; settings: dog; in short: as §2
Neuromedin-K receptor = target: T3, Neuromedin-K receptor (Homo sapiens, UniProt P29371); test: In vitro binding affinity towards human Tachykinin receptor 3 was determined by using [125I]MePhe-NKB as a radioligand; in short: as §1
T3 sequence (P29371 whole entry): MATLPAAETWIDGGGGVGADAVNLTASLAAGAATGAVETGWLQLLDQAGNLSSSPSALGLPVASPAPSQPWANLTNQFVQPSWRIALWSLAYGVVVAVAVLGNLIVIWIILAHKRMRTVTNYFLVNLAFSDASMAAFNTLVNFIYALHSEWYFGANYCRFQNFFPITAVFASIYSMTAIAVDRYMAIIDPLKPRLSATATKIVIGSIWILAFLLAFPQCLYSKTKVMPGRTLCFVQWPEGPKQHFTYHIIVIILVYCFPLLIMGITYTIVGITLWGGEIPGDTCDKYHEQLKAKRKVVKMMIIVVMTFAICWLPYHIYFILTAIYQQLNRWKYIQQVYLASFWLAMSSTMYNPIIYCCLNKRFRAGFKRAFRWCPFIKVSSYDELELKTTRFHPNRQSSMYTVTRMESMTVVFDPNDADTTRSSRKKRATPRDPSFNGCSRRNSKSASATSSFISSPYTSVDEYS

[5] = Area under plasma concentration time curve was measured in dogs after an oral dose of 10 uM/kg; type: ADME, organism-based, Canis lupus familiaris; settings: dog; in short: as §2
[6] = Half-life was measured in dogs after an oral dose of 10 uM/kg; type: ADME, organism-based, Canis lupus familiaris; settings: dog, in vivo; in short: as §2
[7] = Bioavailability was measured in dogs after an oral dose of 10 uM/kg; type: ADME, organism-based, Canis lupus familiaris; settings: dog, in vivo, read-out: Bioavailabiility; in short: as §2

Row | Structure (SMILES) | pKB [1] | Ki (Substance-P receptor) | Ki (Substance-K receptor) | Inhibition (Gerbillinae) | further results
1 | CN(C[C@@H](CCN1CCC(c2ccccc2[S@+](C)[O-])CC1)c1ccc(Cl)c(Cl)c1)C(=O)c1cc(C#N)cc2ccccc12 | 8.3 |  |  |  | 
2 | CCc1c(C#N)cc2ccccc2c1C(=O)N(C)C[C@@H](CCN1CCC(c2ccccc2[S@+](C)[O-])CC1)c1ccc(Cl)c(Cl)c1 (stereo in doubt; form 4) |  | 0.4 nM | 35 nM | 13% | 
3 | CC(C)Cc1c(C#N)cc2ccccc2c1C(=O)N(C)C[C@@H](CCN1CCC(c2ccccc2[S@+](C)[O-])CC1)c1ccc(Cl)c(Cl)c1 | 6.35 |  |  |  | pKB [2]: 7.23
4 | CCCc1c(C#N)cc2ccccc2c1C(=O)N(C)C[C@@H](CCN1CCC(c2ccccc2[S@+](C)[O-])CC1)c1ccc(Cl)c(Cl)c1 | 6.72 |  |  |  | pKB [2]: 7.8
5 | CN(C[C@@H](CCN1CCC(c2ccccc2[S@+](C)[O-])CC1)c1ccc(Cl)c(Cl)c1)C(=O)c1c(-c2ccccc2)c(C#N)cc2ccccc12 | 7.27 |  |  |  | pKB [2]: 7.39
6 | Cc1c(C#N)cc2ccccc2c1C(=O)N(C)C[C@@H](CCN1CCC(c2ccccc2[S@+](C)[O-])CC1)c1ccc(Cl)c(Cl)c1 | 7.1 |  |  |  | pKB [2]: 9.06

Further lines, with some results ahead:

Row | pKB [1] | Ki (Substance-P receptor) | Ki (Substance-K receptor) | Structure (SMILES) | Inhibition (Gerbillinae) | further results
7 | 7.31 |  |  | CCc1c(C#N)cc2ccccc2c1C(=O)N(C)C[C@@H](CCN1CCC(c2ccccc2[S@+](C)[O-])CC1)c1ccc(Cl)c(Cl)c1 (stereo in doubt; 3) [listing 1 of 2 here] |  | 
8 |  | 2.94 nM | 22 nM | CCc1c(C#N)cc2ccccc2c1C(=O)N(C)C[C@@H](CCN1CCC(c2ccccc2[S@+](C)[O-])CC1)c1ccc(Cl)c(Cl)c1 (stereo in doubt; form 3) [listing 1 of 2 here] | 0.3% | 
9 |  | 1.24 nM | 37 nM | CCc1c(C#N)cc2ccccc2c1C(=O)N(C)C[C@@H](CCN1CCC(c2ccccc2[S@+](C)[O-])CC1)c1ccc(Cl)c(Cl)c1 (stereo in doubt; 3) [listing 2 of 2 here] | 33% | Cmax [3]: 662 ng/mL; Tmax [4]: 4 h; Ki (Neuromedin-K receptor): 97 nM; AUC [5]: 6130 ng·h/mL; half-life [6]: 5.9 h; bioavailability [7]: 37.3%
10 | 6.83 |  |  | CCc1c(C#N)cc2ccccc2c1C(=O)N(C)C[C@@H](CCN1CCC(c2ccccc2[S@+](C)[O-])CC1)c1ccc(Cl)c(Cl)c1 (stereo in doubt; form 3) [listing 2 of 2 here] |  | 
11 |  | 6.94 nM | 33 nM | CCc1c(C#N)cc2ccccc2c1C(=O)N(C)C[C@@H](CCN1CCC(c2ccccc2[S@+](C)[O-])CC1)c1ccc(Cl)c(Cl)c1 (stereo in doubt; form 2) [listing 1 of 2 here] | 91% | 
12 | 6.25 |  |  | CCc1c(C#N)cc2ccccc2c1C(=O)N(C)C[C@@H](CCN1CCC(c2ccccc2[S@+](C)[O-])CC1)c1ccc(Cl)c(Cl)c1 (stereo in doubt; form 2) [listing 2 of 2 here] |  | 
13 |  | 1.71 nM | 23 nM | CCc1c(C#N)cc2ccccc2c1C(=O)N(C)C[C@@H](CCN1CCC(c2ccccc2[S@+](C)[O-])CC1)c1ccc(Cl)c(Cl)c1 (stereo in doubt; form 1) [listing 1 of 2 here] | 1.4% | 
14 | 7.11 |  |  | CCc1c(C#N)cc2ccccc2c1C(=O)N(C)C[C@@H](CCN1CCC(c2ccccc2[S@+](C)[O-])CC1)c1ccc(Cl)c(Cl)c1 (stereo in doubt; form 1) [listing 2 of 2 here] |  | 
